{"source": "ChEMBL document CHEMBL3784969", "about": "“Pharmacokinetics of flutamide in patients with renal insufficiency” (Br J Clin Pharmacol, 1999)", "format_in_all_cases": "ADME, organism-based", "key": {"Homo sapiens [1]": {"tested_on": "Homo sapiens", "assay": "Terminal half life in patient (3 patients) with renal insufficiency assessed as hydroxy flutamide at 250 mg, po administered as single dose by gas chromatography", "conditions": "in vivo", "method_in_brief": "(§1)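 Males grouped by 24 h CLcr normalised to body surface area (>80, 50–80, 30–49, 5–29 ml min−1 1.73 m−2), fasted 10 h pre-dose and 4 h post-dose, given a single oral 250 mg flutamide dose. Plasma sampled 0–96 h; urine collected in blocks to 96 h. Flutamide and hydroxyflutamide measured by GC with electron-capture detection. Renal CL = Ae(0,96 h)/AUC(0,96 h); t1/2 = 0.693/λz.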"}, "Homo sapiens [2]": {"tested_on": "Homo sapiens", "assay": "Cmax in patient (4 patients) with renal insufficiency assessed as hydroxy flutamide at 250 mg, po administered as single dose by gas chromatography", "parameters": "dose 250 mg, route oral", "conditions": "in vivo"}, "[3]": {"assay": "Drug excretion in urine of patient (7 patients) with renal insufficiency assessed as hydroxy flutamide at 250 mg, po administered as single dose by gas chromatography", "conditions": "human, in vivo", "method_in_brief": "as §1"}}, "data": [{"smiles": "CC(C)C(=O)Nc1ccc([N+](=O)[O-])c(C(F)(F)F)c1", "note": "[FLUTAMIDE]", "values": [{"measurement": "beta t1/2", "setting": "Homo sapiens [1]", "value": 8, "unit": "h"}, {"measurement": "Cmax", "setting": "Homo sapiens [2]", "value": 874, "unit": "ng/mL"}, {"measurement": "Drug excretion", "setting": "[3]", "value": 88.3, "unit": "µg"}]}]}
